DENV2 CPE = protects cells from dengue virus 2 cytopathic effect. CPE inhibition, % at 9.99 µM. DENV2-infected cells, cytopathic effect rescue, plate reader. actives 1.7% (n = 350,000); in the data active = CPE inhibition above about 20%, passing the limit was not always enough; inconclusive = no clear call, values can overlap the other calls; tested in BHK-21 cells;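 note: 0% = median of neutral control wells and 100% = median of positive control wells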
PDI turbidity = inhibitors of human protein disulfide isomerase; P07237; actives 0.052% (n = 350,000); PDI insulin aggregation turbidity, A650, 90 min; inhibition, % at 10 µM; AID 588391;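 active = mean inhibition across replicates of 30% or more, whatever share of single replicates reach that level; inconclusive = mean inhibition below 30% while every single replicate reaches 30%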
Cneo AK release = causes C. neoformans cell lysis | adenylate kinase release luminescence, 4 h; normalised: neutral wells 0, clomiphene wells 100 | lysis activity, % at 15 µM | actives 0.2% (n = 360,000) | AID 651654;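 active = mean lysis activity across replicates of at least 80%, whatever share of replicates individually reach that level; inactive = mean lysis activity below 80%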
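Test system: log-phase Cryptococcus neoformans yeast cells. Input: 5 × 10^6 yeast cells/mL. Medium: fresh YPD growth medium. Doses: single dose. Incubation: static 4 h at 37 °C with compound, 1 h detection. Measured by: luminescent adenylate kinase detection reagent. Read-out: signal increase indicating cell lysis. Benchmarks: Clomiphene.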
ERp5 block = ERp5 (human) disulfide isomerase inhibition. Q15084. actives 0.05% (n = 350,000). inhibition, % at 9.99 µM. ERp5 insulin aggregation, absorbance 650 nm, 90 min;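 active = mean replicate inhibition above about 25%, with every replicate also reaching it, limit read from the data, passing the limit was not always enough; inconclusive = only one of those two criteria met; inactive = neither criterion met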
Target sequence (Q15084 whole entry, looked up): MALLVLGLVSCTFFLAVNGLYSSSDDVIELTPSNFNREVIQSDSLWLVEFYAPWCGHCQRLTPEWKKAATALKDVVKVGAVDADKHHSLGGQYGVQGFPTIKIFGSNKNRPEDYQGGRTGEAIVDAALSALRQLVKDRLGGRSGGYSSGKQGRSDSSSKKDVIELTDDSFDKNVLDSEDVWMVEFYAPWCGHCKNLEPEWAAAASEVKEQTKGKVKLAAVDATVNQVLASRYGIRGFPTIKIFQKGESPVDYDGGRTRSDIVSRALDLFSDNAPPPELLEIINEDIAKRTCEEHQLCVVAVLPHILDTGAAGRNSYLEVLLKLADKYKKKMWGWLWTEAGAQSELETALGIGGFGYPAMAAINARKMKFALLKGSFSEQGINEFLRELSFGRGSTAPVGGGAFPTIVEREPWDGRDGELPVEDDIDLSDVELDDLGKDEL
Statin myotox sup = suppression of simvastatin myotoxicity | C2C12 myotubes + simvastatin, ATP luminescence, 48 h; scaled: DMSO 0, geranylgeraniol control 100 | rescue of ATP level, % at 7.49 µM | actives 0.78% (n = 330,000) | AID 602340;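 active = mean ATP rescue above about 67%, or every replicate alone reaching that limit, limit read from the data, passing the limit was not always enough; inconclusive = no clear call, values can overlap the other calls; inactive = mean under the limit and some replicate under it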;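 note: myotubes were challenged with 10 µM simvastatin during compound exposure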
CFTR F508del cor = CFTR F508del correction in bronchial cells | CFBE cells, YFP halide quenching; stimulated with forskolin plus potentiator P3; % fluorescence drop versus neutral controls | actives 0.36% (n = 350,000) | activity (quench increase), % at 7.58 µM;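 active = mean added fluorescence quench of at least 8% versus neutral control, with both replicates also reaching 8%; inconclusive = only one of the mean or replicate conditions met; inactive = mean below 8% and not both replicates reaching 8%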;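 note: cells transiently co-express mutant CFTR-F508del with the halide-sensitive YFP; corrector assay measuring rescue of mutant channel to the surface after 24 h compound exposure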
* hit, by the source's call; u = inconclusive; x = no result shown. Only some compounds are listed: those with a hit (about 2.3% of all), similar ones and a draw of the others.

SMILES	DENV2 CPE	PDI turbidity	Cneo AK release	ERp5 block	Statin myotox sup	CFTR F508del cor
COc1ccc(-c2cnc3c(c2)C(=O)N([C@H](C)CO)C[C@H](C)[C@H](CN(C)S(=O)(=O)c2cccc(F)c2)O3)cc1	4	x	0	7	x	-2
C[C@H]1CCCCO[C@@H](CN(C)C(=O)Nc2ccc(C(F)(F)F)cc2)[C@@H](C)CN([C@@H](C)CO)C(=O)c2cc(NS(=O)(=O)c3ccc(F)cc3)ccc2O1	76*	x	9	-1	x	-1
CCCNC(=O)C[C@@H]1C[C@@H]2c3cc(NC(=O)Nc4ccc(OC)cc4)ccc3O[C@@H]2[C@H](CO)O1	3	x	79	1	-1	-3
C[C@@H]1CN([C@@H](C)CO)C(=O)Cc2cc(N(C)C)ccc2O[C@@H]1CN(C)Cc1ccc(C(=O)O)cc1	33*	x	-4	0	-18	0
Cc1ccccc1CN1C(=O)CN(S(C)(=O)=O)CC1(C)C(=O)NCc1ccccc1 (stereo not given)	22*	x	x	2	x	1
CCCC/C=C/C(NC(=O)CCc1ccccc1)c1ccccc1 (stereo not given)	12	-2	0	-4	-3	-6
COc1cccc(C(=O)N2CCOCC2)c1	33*	1	x	-5	-2	-2
CCCC(=O)Nc1ccc2c(c1)OC[C@H](C)N(C(=O)CN(C)C)C[C@@H](C)[C@@H](OC)CN(C)C2=O	u	x	-3	2	-6	3
O=C(C[C@H]1CC[C@H]2[C@@H](COC[C@H](O)CN2C(=O)Nc2ccccc2)O1)NCCc1ccncc1	53*	x	43	-6	-9	2
CN(C(=O)c1ccc(Br)o1)C1CCS(=O)(=O)C1 (stereo not given)	-5	5	-1	3	-6	-1
COC(=O)c1sc(NC(=O)C2c3ccccc3Oc3ccccc32)c(C(=O)OC)c1C	x	-3	x	x	x	x
CC1=CC(=O)C(Sc2ccc(C)cc2)=CC1=O	95*	-1	-2	-8	-107	x
CCCOn1nnnc1-c1ccccc1	x	-2	x	x	120*	x
Cc1cccc(-n2c(O)c(C=NC3CCS(=O)(=O)C3)c3ccccc3c2=O)c1 (stereo not given)	x	-7	7	x	138*	x
C[C@@H](O)C#Cc1cnc2c(c1)C(=O)N([C@@H](C)CO)C[C@H](C)[C@H](CN(C)C(=O)Cc1ccncc1)O2	3	x	2	0	-4	-3
O=C(C[C@@H]1CC[C@H]2[C@@H](COC[C@H](O)CN2C(=O)c2ccncc2)O1)NC1Cc2ccccc2C1	30*	x	2	-1	8	1
C[C@@H]1CN([C@H](C)CO)S(=O)(=O)c2ccc(-c3ccccc3F)cc2O[C@H]1CN(C)Cc1cncnc1	-1	x	-1	2	-90	-3
C[C@@H]1CN([C@@H](C)CO)C(=O)c2cccc(NC(=O)c3ccc(-c4nccs4)cc3)c2O[C@H]1CN(C)S(=O)(=O)c1ccc(F)cc1	-8	x	4	-4	33	-2
C[C@@H]1CN([C@@H](C)CO)C(=O)Cc2cc(NS(=O)(=O)c3cn(C)cn3)ccc2O[C@H]1CN(C)Cc1ccc(-c2ccccc2)cc1	26*	x	x	13	u	0
CN1C(=O)c2cc(NC(=O)NCc3ccccc3)ccc2OC[C@H]2O[C@H](CC(=O)NCC3CCCCC3)CC[C@H]21	98*	x	-1	-3	23	-1
CC(C)[C@H](NC(=O)c1ccc(Cl)c(Cl)c1)C(=O)N1CCC[C@H]1C(=O)NCCc1ccccc1Cl	23*	x	x	3	x	-2
COc1ccc2c3c(n(C)c2c1)[C@H](CO)N(S(=O)(=O)c1ccc(C)cc1)CC31CCN(C)CC1	-1	x	x	-4	x	0
O=S(=O)(c1cccs1)N1CCCCN2[C@H](CO)[C@H](c3ccc(-c4ccccc4)cc3)[C@@H]2C1	23*	x	0	12	15	-1
OC[C@H]1Nc2ccc(-c3cccc(F)c3)cc2[C@@H]2[C@H]1CCN2Cc1ccc(F)cc1	48*	x	-4	-1	33	1
COc1ccc(C(=O)N/N=C/c2ccc(OC)c(CSc3ccccn3)c2)cc1	-5	17	x	-2	x	1
SMILES	DENV2 CPE	PDI turbidity	Cneo AK release	ERp5 block	Statin myotox sup	CFTR F508del cor
COc1ccc(CN(C)C[C@H]2OCCCC[C@H](C)Oc3ccc(NS(=O)(=O)c4ccc(OC)cc4)cc3C(=O)N([C@@H](C)CO)C[C@H]2C)cc1	7	x	x	-1	x	2
CCC(=O)Nc1ccc2c(c1)C(=O)N(C)C[C@@H](OC)[C@@H](C)CN(C(C)=O)[C@@H](C)CO2	32*	x	-10	-1	0	x
CO[C@H]1CN(C)C(=O)c2cc(NC(=O)Cc3ccccc3)ccc2OC[C@H](C)N(C(C)=O)C[C@H]1C	u	x	-5	-1	-11	-2
CC(C)NC(=O)N(C)C[C@@H]1Oc2ccc(NC(=O)Cc3ccccc3)cc2C(=O)N([C@H](C)CO)C[C@H]1C	78*	x	0	0	3	2
CSc1nc(N2CCOCC2)c2c3c(sc2n1)CCC3	x	6	13	x	98*	x
C=CCn1c(COc2cccc3cccnc23)nnc1SCC(=O)O	x	-2	-3	x	105*	x
Cc1cc(N(C)C(=O)c2ccc3c(c2)S(=O)(=O)c2cc(Cl)ccc2C3=O)c(C(F)(F)F)o1	49*	0	0	2	-29	1
Cc1cc(Cl)ccc1OCc1n[nH]c(=S)n1C1CCCCC1	x	32*	15	x	19	x
O=C1CC(N2CCN(C/C=C/c3ccccc3)CC2)C(=O)N1Cc1ccc(N2CCCC2=O)cc1 (stereo not given)	x	-2	2	x	100*	x
C[C@@H]1CN([C@@H](C)CO)C(=O)c2cc(NC(=O)CCCN(C)C)ccc2O[C@H]1CN(C)S(=O)(=O)c1ccc(Cl)cc1	4	x	3	-8	-25	-3
CC1(C#N)c2ccccc2C(Br)=CN1C(=O)c1ccccc1 (stereo not given)	31*	8	0	6	-1	-4
CCOc1ccc(-n2c(C)c(C(C)=O)c3cc(OCC(N)=O)ccc32)cc1	32*	-5	x	0	x	x
Cc1ccc(S(=O)(=O)N(C)C)cc1NC(=O)COC(=O)C1CC1	-7	5	1	5	5	-1
Cc1cc(C)n2c(Nc3ccc4c(c3)OCCO4)c(CC(C)C)nc2n1	46*	x	x	5	x	-1

Screens deposited in PubChem by Broad Institute.
